Molecules are shown by their SMILES.

This data set in a line: Toxicity liver stage against HepG2, at 10uM. It counts as cell-based. Set-up: test concentration 10 uM, cell line HepG2-A16-CD81EGFP. The conditions noted are these: human, HepG2-A16-CD81EGFP cells; read-out: INHIBITION
Put shortly: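 Uninfected HepG2-A16-CD81EGFP cells, 3 × 10^3 per well, 1536-well, plated on prespotted compound at 10 μM final, parasite-free screening media added to match infected plates; puromycin 10 μM positive, DMSO 0.5% negative; run in parallel with 48 h PbLuc assay at 37 °C, 5% CO2; viability by CellTiter-Glo luminescence, normalized to controls.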
Regarding `O=c1c2ccccc2nc2n1C(CSc1ccc(Cl)cc1)CN2` (centres undefined), the cytotoxicity at 10 µM turned out to be 9.38%.
The figure for `COc1ccc2c(c1)nc1n2[C@@H](CNC(=O)c2cccnc2)COC1` is -3.74%.
The figure for `CCN1CCC(=O)N(C)Cc2cc(F)ccc21` is 9.78%; for `NCCC(Cc1ccccc1)c1ccco1` (centres undefined) it is 0.45%; for `COc1ccc(-c2noc(C(N)CCSC)n2)cc1` (centres undefined) it is -7.27%.
For `COC(=O)N1CCc2ccccc2C1C(=O)NCc1ccncc1` (centres undefined), the cytotoxicity at 10 µM was -4.83%.
In the case of `CN(C)CC1CSCCCN1C(=O)c1ccc(-n2cccc2)cc1` (centres undefined) it was 10%; in that of `COc1ccc(CC(=O)N2CCC3(CC2)CCN(CC(C)C)C3=O)cc1`, 1.11%; in that of `CC(=O)N1CCC2(CC1)CNc1ccc(F)cc12`, 1.63%.
In the case of `O=C(c1cc(-c2ccn(CC3CC3)n2)n2ccccc12)N1CCOCC1` it was 9.76%; in that of `CCN(CC)[C@@H]1CN(Cc2cnn(C)c2)[C@@H]2COC[C@H]12`, 8.61%.
In the case of `O=C(C1CC=CC1)N1CC[C@H]2[C@@H]1CCC(=O)N2c1ccccc1` it was 8.88%; in that of `CCN(CC)CCCNC(=O)c1nn(CC)cc1Cl`, 10.8%.
Consider `CC(=O)NCCCn1ncc2c(C)cccc21`, for which the cytotoxicity at 10 µM came to 9.68%.
In the case of `CCC(=O)N1CCC(c2nc(N3CCOCC3)ncc2S(C)(=O)=O)CC1` it was 3.65%; in that of `Cc1cccc(Nc2ccc(C3CCN(Cc4ncc[nH]4)CC3)nc2)n1`, -2.83%; in that of `Nc1cccc(C2CN(C(=O)CN3CCOCC3)CCO2)n1` (centres undefined), -8.83%.
In the case of `O=C(NCCCN1CCOCC1)Nc1cnc2cc(Cl)ccc2c1O` it was 1.29%; in that of `O=C(c1cnco1)N1C[C@@H]2CC[C@H](Oc3ccccc3F)[C@@H]2C1`, 5.22%; in that of `COCCN1C(=O)CO[C@H]2CN(Cc3c[nH]nc3-c3ccccc3)C[C@@H]21`, -4.04%.
The figure for `Cc1noc(C)c1CN(C)C(=O)C1CCCCN1S(C)(=O)=O` (centres undefined) is 5.04%; for `CCOC(=O)NC1CCCN(c2cncc(Br)c2)C1` (centres undefined) it is -46.4%; for `Cc1cc(Cn2cc(C#N)c(=O)c3ccccc32)no1` it is 5.76%.
As to `CC(=O)NCCCSC1CCN(c2ccccc2Cl)C1=O` (centres undefined), the cytotoxicity at 10 µM is -9.04%.
The figure for `COCCS(=O)(=O)N1CCN(c2cccc(O)c2)CC1` is 5.33%; for `CC(C)Cc1nnc(NC(=O)NC(CCO)c2cccs2)s1` (centres undefined) it is 0.191%; for `Cc1c(C(=O)NCCC(C)C)nnn1-c1cccc2c1CCN(C)C2` it is 1.31%.
In the case of `CCC(C)(C)NC(=O)c1nnn(-c2cccc3c2CCN(C)C3)c1C` it was -0.663%.
As to `O=C(CCN1CCC(C(=O)c2cc(F)ccc2F)CC1)NC1CCCC1`, the cytotoxicity at 10 µM worked out at 4.76%.
With `CC(C)S(=O)(=O)NC(=O)c1cc(-c2cccc(Cl)c2)no1`, the cytotoxicity at 10 µM came out at 10%.
In the case of `Cc1nn(C)c(N2CCOCC2)c1CNC(C)c1ccccn1` (centres undefined) it was -10.7%.
The figure for `Cc1cc(F)ccc1-n1cc(O)c(C(=O)NCC[S+](C)[O-])n1` (centres undefined) is 9.38%.
Regarding `Cc1nnc2n1CCN(C(=O)CN1C(=O)C(C)Oc3ccccc31)C2` (centres undefined), the cytotoxicity at 10 µM was -0.905%.
`COc1cc2c(c(OC)c1OC)CCN(CCn1nc(C)cc1C)CC2`: the cytotoxicity at 10 µM was determined as 12.9%.
The figure for `Cc1ccc(S(=O)(=O)NC(=O)CCOCc2ccccc2)s1` is -11.2%; for `Cc1cnn(CC(=O)NC2CCCc3cc(OC(F)F)ccc32)c1` (centres undefined) it is -0.653%; for `CNS(=O)(=O)c1ccc(CNC(=O)N(C)CC(O)COC)cc1` (centres undefined) it is -1.22%.
The figure for `CCN(C)C(C(=O)Nc1ccc2c(c1)CCC(=O)N2)c1ccccc1` (centres undefined) is -1.45%; for `Cc1cc(Br)ccc1C(=O)N(C)CCNS(C)(=O)=O` it is -54.1%.
The figure for `COCC(C)N(C)C(=O)NC1CCN(S(C)(=O)=O)CC1` (centres undefined) is 5.36%.
Take `Cc1cccc(N(CC(=O)N2CCCCC2)Cc2ccno2)c1`: the cytotoxicity at 10 µM came to 3.1%.
The figure for `COc1ccc(S(=O)(=O)NC(=O)c2ccccc2F)cc1OC` is -2.72%; for `Cn1cc(C(=O)N[C@@H]2CN(Cc3ccoc3)[C@@H]3CCCO[C@@H]32)cn1` it is -104%.
In the case of `CC(C)CNC(=O)[C@H]1CCS(=O)(=O)[C@@H]2CN(c3ncccn3)C[C@H]12` it was -110%; in that of `Cc1cnc(N2CCC3(C2)CN(S(=O)(=O)C2CC2)C3)nc1`, -106%; in that of `CN1CC2(CCN(C(=O)Cn3ncc4ccccc4c3=O)CC2)OC1=O`, -2.96%.
Take `COc1cc(CN(Cc2ccccn2)CC(C)C)cc2c1OCO2`: the cytotoxicity at 10 µM was -16%.
The figure for `CC/C(C)=C/CCN1CCN(C)C2(CCNC(=O)CC2)C1` (centres undefined) is -48.2%.
In the case of `O=C(NCc1cc2n(n1)CCCN(Cc1ccc(Cl)s1)C2)C1CCC1` it was 5.46%; in that of `Cc1cc(C)n(CCC(=O)N2CCCCC2c2nccs2)n1` (centres undefined), 10.3%.
In the case of `C[C@@H]1CN(C(=O)c2c[nH]c(=O)c(Cl)c2)CC[C@@]1(O)C1CCOCC1` it was 1.09%; in that of `CCc1ncc(C(=O)NCC2CCN(Cc3ccncc3)CC2)cn1`, 8.12%.
Take `Cc1c(CN2CC[C@@H](N3CCC(O)CC3)[C@H](O)C2)[nH]c2ccc(Cl)cc12`: the cytotoxicity at 10 µM is -3.96%.
Take `CN1CCC2(CCC1=O)CCN(C(=O)Cc1ccc(O)c(F)c1)CC2`: the cytotoxicity at 10 µM is -8.99%.
The figure for `Cc1nn(C)c2ncnc(N(C)CC3CCN(CC(C)C)C3)c12` (centres undefined) is -5.79%; for `Cc1nccn1-c1ccc(NC(=O)C2CCCN2Cc2c[nH]cn2)cc1` (centres undefined) it is -15.2%; for `Cc1nn2c(N3CCS(=O)(=O)CC3)cc(-c3ccccc3)nc2c1C` it is -6.43%.
With `O=C(NCCc1cccnc1)c1ccc2nccn2c1`, the cytotoxicity at 10 µM was -38.6%.
The figure for `COc1ccnc(CN2CCC=C(C(C)NC(C)=O)C2)c1OC` (centres undefined) is -8.81%.
The figure for `Cc1cnccc1N1CCCN(C(=O)CCCc2cn[nH]c2)CC1` is -30.3%; for `CC(C)c1nccn1C1CCCN(C(=O)c2ccc3nncn3c2)C1` (centres undefined) it is -5.53%.
The figure for `COC(=O)c1cccn1C1CCN(C(=O)c2c(C)noc2C)CC1` is -11.4%; for `COC(CNC(=O)NCc1c(C)cc(C)[nH]c1=O)c1ccccc1` (centres undefined) it is -6.12%.
On to `CCOc1ccnc(N2CCN(C(=O)c3ccc(C#N)cc3)CC2)n1`, for which the cytotoxicity at 10 µM is -10.6%.
On to `CSc1nccn1-c1ccc(C(=O)NCC2CC2)cc1`, for which the cytotoxicity at 10 µM was -3.67%.
The figure for `CC(C)CCc1nc(CN2CCOC(Cn3cncn3)C2)cs1` (centres undefined) is -6.06%; for `CNS(=O)(=O)c1ccc(C(=O)N2CCCC2c2ccncc2)o1` (centres undefined) it is -6.23%.
In the case of `C=C(Cl)CN(C)C1CCN(CCc2ccccn2)CC1` it was -2.93%; in that of `Cc1ccc(-c2cc(CNC(=O)N3CCCN(C)CC3)on2)cc1`, -5.19%; in that of `CC1CN(CC(=O)NCc2cccs2)CCN1c1nccs1` (centres undefined), -12.8%.
The figure for `Cc1cccc(C2(C(=O)NC(C)Cn3ccnc3)CC2)c1` (centres undefined) is 0.742%; for `COc1c(C2CCCN2C(=O)c2c(C)noc2C(C)C)c(C)nn1C` (centres undefined) it is 8.88%; for `Cc1cnn(CC(=O)N2CCCN(c3nc(C)cs3)CC2)c1` it is -4.71%.
In the case of `COc1c(CNCc2ccc(OCC(N)=O)cc2)c(C)nn1C`, the cytotoxicity at 10 µM was -3.81%.
The figure for `CCn1cnnc1CNC(=O)N(C)Cc1cccc(OC(F)F)c1` is -3.73%; for `COc1ccc(CNC(=O)NCCc2csc(C)n2)cn1` it is -7.05%; for `CCC(=O)N(C)CC(=O)Nc1ccc(Br)cn1` it is 7.48%.
In the case of `Cc1ccc(CC(=O)NCCCNS(C)(=O)=O)cc1` it was 3.1%; in that of `Cc1ccc(CN2C(=O)CCC23CCC(NC2CCOC2)CC3)cc1` (centres undefined), -3.04%; in that of `O=C(c1ccco1)N1C[C@@H]2[C@@H](C1)OCC(=O)N2Cc1cccnc1`, 3.04%.
The figure for `O=C1CCC2(CCN(c3ncc(F)cn3)CC2)N1Cc1ccncc1` is 5.02%; for `COCC1c2c(cnn2C)CCN1Cc1ccco1` (centres undefined) it is 2.32%; for `O=C(N[C@@H]1CN[C@H]2CCCO[C@H]21)c1cccnc1` it is 5.25%.
On to `O=C(N[C@@H]1CN(c2ncccn2)C[C@@H]2CCCO[C@@H]21)c1ccncc1`, for which the cytotoxicity at 10 µM came out at 2.29%.
The figure for `CO[C@@H]1CCN(S(=O)(=O)N(C)C)[C@@H]2CN(Cc3cccnc3)C[C@@H]21` is -1.91%.
The figure for `Cc1cccc(CN2C[C@@H]3COC[C@]3(CNC(=O)C3CC3)C2)c1` is -107%.
The figure for `O=C(NC[C@H]1OC[C@@H]2CCN(C3CCOCC3)C[C@@H]21)c1ccncc1` is 4.98%.
Consider `Cc1cccc(CN2C[C@H](OCc3ccccn3)[C@H]3COC[C@H]32)n1`, for which the cytotoxicity at 10 µM was -92.6%.
The figure for `Cc1ccc(N2CCCc3sc(C(=O)NCCC#N)nc32)nn1` is 11.6%.
The figure for `COCC(=O)N1C[C@@H](OCc2ccncc2)[C@@H]2OCCC[C@@H]21` is -0.182%; for `CN1CCS(=O)(=O)[C@@H]2CCN(C(=O)CC(C)(C)C)CC[C@@H]21` it is 1.2%; for `CCn1cc2c(n1)C(COC)CN(c1ccc(C)nn1)C2` (centres undefined) it is 11.6%.
The figure for `CCCSCC(=O)N1C[C@H]2CC[C@@H](C1)N(Cc1ccccn1)C2=O` is 3.32%; for `O=C1Nc2ccccc2CN(CC=Cc2ccccc2)C12CCNC2` (centres undefined) it is 2.96%.
